Measured values from different studies.
Lines come from different studies, so protocols differ.
Target: Mitogen-activated protein kinase kinase kinase 12 (MAP3K12, Homo sapiens, UniProt Q12852)
Residues used in one study (Q12852 1-859): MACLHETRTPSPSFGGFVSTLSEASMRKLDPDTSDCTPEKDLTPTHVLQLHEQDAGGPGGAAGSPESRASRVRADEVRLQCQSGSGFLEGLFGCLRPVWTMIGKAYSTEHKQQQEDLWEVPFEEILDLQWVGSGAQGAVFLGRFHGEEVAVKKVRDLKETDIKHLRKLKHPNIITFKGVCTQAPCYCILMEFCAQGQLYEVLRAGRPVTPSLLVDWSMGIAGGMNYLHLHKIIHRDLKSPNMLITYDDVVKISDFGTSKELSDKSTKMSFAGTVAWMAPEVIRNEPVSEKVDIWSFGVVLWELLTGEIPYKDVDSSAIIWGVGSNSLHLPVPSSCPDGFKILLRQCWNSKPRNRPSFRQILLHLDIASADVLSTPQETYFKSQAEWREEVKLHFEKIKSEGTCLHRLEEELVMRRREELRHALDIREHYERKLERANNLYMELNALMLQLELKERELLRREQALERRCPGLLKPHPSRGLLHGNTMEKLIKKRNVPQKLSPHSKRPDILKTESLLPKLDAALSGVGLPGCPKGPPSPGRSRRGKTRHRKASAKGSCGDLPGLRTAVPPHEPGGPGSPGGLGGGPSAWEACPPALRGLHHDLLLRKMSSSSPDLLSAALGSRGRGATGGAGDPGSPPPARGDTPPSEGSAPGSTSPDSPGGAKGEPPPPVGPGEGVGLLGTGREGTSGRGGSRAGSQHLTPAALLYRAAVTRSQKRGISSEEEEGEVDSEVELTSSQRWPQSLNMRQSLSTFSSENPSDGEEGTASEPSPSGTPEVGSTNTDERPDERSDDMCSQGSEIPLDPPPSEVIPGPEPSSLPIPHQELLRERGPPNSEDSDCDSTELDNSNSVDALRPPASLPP

Compound	observed	method	tested at	remaining binding [%]
CN(C)c1nccc(-c2cnn3ncccc23)n1	binding		1 µM	98
O=C1CCc2cc(Nc3cc(OC4CCOCC4)c([N+](=O)[O-])cc3Cl)ccc2N1	cell-free assay	competition with immobilised ligand	1 µM	100
O=C(c1ccc(Nc2ncc(Cl)c(-c3ccc(Cl)s3)n2)cc1)N1CCC(N2CCCC2)CC1	binding	competition with immobilised ligand	1 µM	7.8
CCN1CCN(Cc2ccc(C(=O)Nc3ccc(C)c(Oc4ccc5c(c4)CC(=O)N5)c3)cc2C(F)(F)F)CC1	binding	competition with immobilised ligand	1 µM	100
O=C(Nc1c[nH]nc1C(=O)NC1CCNCC1)c1cc(F)cc(F)c1	binding	competition with immobilised ligand	1 µM	88
C[C@@H]1CN(c2cc(-c3n[nH]c4ccc(OC5(C)CC5)cc34)ncn2)C[C@H](C)O1	cell-free assay	competition with immobilised ligand	0.1 µM	82
COc1cnc(Nc2cccc(S(N)(=O)=O)c2)nc1N1CCN(c2ccccc2)C(=O)C1	binding	competition with immobilised ligand	1 µM	82
O=C(N1CCS(=O)(=O)CC1)N1C[C@H](c2ccc(OC(F)(F)F)cc2)C[C@H](c2nc(C3CC3)no2)C1	cell-free assay	competition with immobilised ligand	1 µM	0
Nc1ncc2c(n1)-c1c([nH]c3ccc(C#CC4CC4)cc13)CCCC2	binding	competition with immobilised ligand	1 µM	93
Cc1cnc(Nc2ccc(C(=O)N3CCC(N4CCCC4)CC3)cc2)nc1-c1cc2ccccc2s1	binding	competition with immobilised ligand	1 µM	8.3
N[C@H]1CCN(c2nccc(-c3cnn4ncccc34)n2)C1	binding		1 µM	71
O=C(NCCCN1CCOCC1)c1ccc(Nc2ncc(Cl)c(-c3ccc(Cl)s3)n2)cc1	binding	competition with immobilised ligand	1 µM	33
C[C@@H]1CCN(c2nccc(-c3cnn4ncccc34)n2)C1	binding		1 µM	75
Cc1nc(N2CC[C@@H](O)C2)ncc1-c1cc(C(F)(F)F)cc2[nH]ncc12	binding	competition with immobilised ligand	1 µM	99
CN(CCCC(F)(F)F)c1nccc(-c2cnn3ncccc23)n1	binding		1 µM	100
Cc1cc(-n2nc(Cc3cc(F)cc(C(F)(F)F)c3)nc2C)ccc1C(N)=O	cell-free assay	competition with immobilised ligand	1 µM	100
CN(c1nccc(-c2cnn3ncccc23)n1)C1CC1	binding		1 µM	100
COc1cnc(Nc2cccc(S(N)(=O)=O)c2)nc1N1CCN(c2ccccc2)CC1	binding	competition with immobilised ligand	1 µM	72
O=C(Nc1cnc(Oc2ccc(F)cc2)nc1)N1CCc2ncccc2[C@@H]1c1ccc(F)cc1	cell-free assay	competition with immobilised ligand	1 µM	100
CC1CCCN1c1nccc(-c2cnn3ncccc23)n1 (centres unmarked)	binding		1 µM	100
